Results: publication PMC10238757 (Pharmacology Research & Perspectives, 2023)

How the values were obtained:
Format in all cases: in vivo, human
[1] = Relative bioavailability and food effect; conditions: 100 mg; for Tmax: human, plasma, oral, Median t max
How it was run: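 Open-label, single-dose, 3-period cross-over; 17 healthy participants; washout ≥24 days. Each received 100 mg oral as PiB fed, tablet fed or tablet fasted. Overnight fast ≥9.5 h before and ≥4 h after dosing; fed arms got a moderate-fat meal 25 min pre-dose. Non-compartmental PK. Log_e PK parameters fitted by mixed-effect models (fed/fasted, tablet/PiB fixed; participant random). Back-transformed 90% CIs for AUC_0‐24, AUC_0‐∞, Cmax.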

Single ascending dose = assay: Single ascending dose
How it was run: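 Healthy participants, double-blind cross-over between 2 cohorts of 9, randomized 6:3 drug:placebo each period. Single oral doses of 10–800 mg right after a moderate-fat breakfast (600 calories, 30% fat). Plasma sampled to 360 h (protocol first set 96 h); LLOQ 10 ng/mL. Non-compartmental analysis; dose proportionality by power model.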

healthy participants = assay: Safety and tolerability, multiple ascending dose; conditions: for Abdominal pain, n occurrences (% of cohort) / All-cause AEs Grade 2, n occurrences (% of cohort) / All-cause AEs Grade 3/4, n occurrences (% of cohort) / All-cause AEs, n occurrences (% of cohort) / Constipation, n occurrences (% of cohort) / Diarrhea, n occurrences (% of cohort) / Drug-related AEs Grade 2, n occurrences (% of cohort) / Drug-related AEs Grade 3/4, n occurrences (% of cohort) / Drug-related AEs, n occurrences (% of cohort) / Headache, n occurrences (% of cohort) / MDSD, n occurrences (% of cohort): N=7
How it was run: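 AEs in healthy participants given oral test compound or placebo, recorded with grade and relation to treatment. Laboratory analyses, clinical parameters and suicidality were also monitored. Observation ran 360 h after dosing. Summaries were descriptive, with no formal statistics; parts 1–2 blinded and placebo-controlled, part 3 open-label.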

C=C(C)[C@@H]1CC[C@]2(NCCN3CCS(=O)(=O)CC3)CC[C@]3(C)[C@H](CC[C@@H]4[C@@]5(C)CC=C(C6=CC[C@@](COc7ncccc7C#N)(C(=O)O)CC6)C(C)(C)[C@@H]5CC[C@]43C)[C@@H]12 [GSK'937]
increase in C max, tablet versus PiB ([1]; fed): approximately 37%
increase in bioavailability by AUC0-24, tablet versus PiB ([1]; fed): 38%
increase in bioavailability by AUC0-∞, tablet versus PiB ([1]; fed): 35%
Tmax ([1]; 100 mg PiB fed): 9 h
Tmax ([1]; 100 mg tablet fasted): 6 h
Tmax ([1]; both tablet and PiB formulations under fed conditions): 8 to 9 h
exposure in fed versus fasted states ([1]; tablet): > 2 fold
t max, h median (range) (Single ascending dose; SAD 800 mg): 18.08 (12.1–24.1) h
time up to which concentrations were quantifiable (Single ascending dose; after the 10-mg dose): up to 96 h
time up to which concentrations were quantifiable (Single ascending dose; after the 30-mg dose, 5 of 6 participants): ≤ 264 h
time up to which concentrations were quantifiable (Single ascending dose; all other doses except 1 individual in the 80-mg cohort): ≤ 360 h
AUC(0-t) (Single ascending dose; human, plasma, oral, 10 mg): 2490 ng·h/mL
Cmax (Single ascending dose; human, plasma, oral, 10 mg): 39.2 ng/mL
Tmax (Single ascending dose; human, plasma, oral, 10 mg, t max, h median (range), SAD 10 mg): 6.98 h
Cmax (Single ascending dose; human, plasma, oral, 30 mg): 127 ng/mL
half-life (Single ascending dose; human, plasma, oral, 30 mg, t 1/2 GM (%CVb), SAD 30 mg): 75.9 h
Tmax (Single ascending dose; human, plasma, oral, 30 mg, t max, h median (range), SAD 30 mg): 8 h
Cmax (Single ascending dose; human, plasma, oral, 80 mg): 310 ng/mL
half-life (Single ascending dose; human, plasma, oral, 80 mg, t 1/2 GM (%CVb), SAD 80 mg): 79.1 h
Tmax (Single ascending dose; human, plasma, oral, 80 mg, t max, h median (range), SAD 80 mg): 7.98 h
Cmax (Single ascending dose; human, plasma, oral, 160 mg): 529 ng/mL
half-life (Single ascending dose; human, plasma, oral, 160 mg, t 1/2 GM (%CVb), SAD 160 mg): 91.8 h
Tmax (Single ascending dose; human, plasma, oral, 160 mg, t max, h median (range), SAD 160 mg): 7.95 h
Cmax (Single ascending dose; human, plasma, oral, 320 mg): 1010 ng/mL
half-life (Single ascending dose; human, plasma, oral, 320 mg, t 1/2 GM (%CVb), SAD 320 mg): 96.8 h
Tmax (Single ascending dose; human, plasma, oral, 320 mg, t max, h median (range), SAD 320 mg): 6.99 h
Cmax (Single ascending dose; human, plasma, oral, 640 mg): 1460 ng/mL
half-life (Single ascending dose; human, plasma, oral, 640 mg, t 1/2 GM (%CVb), SAD 640 mg): 82.6 h
Tmax (Single ascending dose; human, plasma, oral, 640 mg, t max, h median (range), SAD 640 mg): 7 h
Cmax (Single ascending dose; human, plasma, oral, 800 mg): 2860 ng/mL
half-life (Single ascending dose; human, plasma, oral, 800 mg, t 1/2 GM (%CVb), SAD 800 mg): 67.4 h
Tmax (Single ascending dose; human, plasma, oral, 800 mg, t max, h median (range), SAD 800 mg): 18 h
Tmax (Single ascending dose; human, plasma, oral, Median t max, all single doses except the 800-mg dose): 7 to 8 h
half-life (Single ascending dose; human, plasma, oral, t 1/2, range across doses, part 1 single doses): 67 to 97 h
half-life (Single ascending dose; human, plasma, oral, terminal phase half-life, all doses following single and repeat dosing): ~72 h
changes in laboratory analyses, clinical parameters, or suicidality (healthy participants; MAD): No significant changes
deaths or SAEs (healthy participants; MAD): no deaths or SAEs
Abdominal pain, n occurrences (% of cohort) (healthy participants; MAD 25 mg QD): 0
All-cause AEs Grade 2, n occurrences (% of cohort) (healthy participants; MAD 25 mg QD): 0
All-cause AEs Grade 3/4, n occurrences (% of cohort) (healthy participants; MAD 25 mg QD): 0
All-cause AEs, n occurrences (% of cohort) (healthy participants; MAD 25 mg QD): 0
Constipation, n occurrences (% of cohort) (healthy participants; MAD 25 mg QD): 0
Diarrhea, n occurrences (% of cohort) (healthy participants; MAD 25 mg QD): 0
Drug-related AEs Grade 2, n occurrences (% of cohort) (healthy participants; MAD 25 mg QD): 0
Drug-related AEs Grade 3/4, n occurrences (% of cohort) (healthy participants; MAD 25 mg QD): 0
Drug-related AEs, n occurrences (% of cohort) (healthy participants; MAD 25 mg QD): 0
Headache, n occurrences (% of cohort) (healthy participants; MAD 25 mg QD): 0
MDSD, n occurrences (% of cohort) (healthy participants; MAD 25 mg QD): 0
Abdominal pain, n occurrences (% of cohort) (healthy participants; MAD 50 mg QD): 0
All-cause AEs Grade 2, n occurrences (% of cohort) (healthy participants; MAD 50 mg QD): 1 (14)
All-cause AEs Grade 3/4, n occurrences (% of cohort) (healthy participants; MAD 50 mg QD): 0
All-cause AEs, n occurrences (% of cohort) (healthy participants; MAD 50 mg QD): 3 (29)
Constipation, n occurrences (% of cohort) (healthy participants; MAD 50 mg QD): 0
Diarrhea, n occurrences (% of cohort) (healthy participants; MAD 50 mg QD): 0
Drug-related AEs Grade 2, n occurrences (% of cohort) (healthy participants; MAD 50 mg QD): 0
Drug-related AEs Grade 3/4, n occurrences (% of cohort) (healthy participants; MAD 50 mg QD): 0
Drug-related AEs, n occurrences (% of cohort) (healthy participants; MAD 50 mg QD): 0
Headache, n occurrences (% of cohort) (healthy participants; MAD 50 mg QD): 1 (14)
MDSD, n occurrences (% of cohort) (healthy participants; MAD 50 mg QD): 1 (14)
Abdominal pain, n occurrences (% of cohort) (healthy participants; MAD 100 mg QD): 0
All-cause AEs Grade 2, n occurrences (% of cohort) (healthy participants; MAD 100 mg QD): 0
All-cause AEs Grade 3/4, n occurrences (% of cohort) (healthy participants; MAD 100 mg QD): 0
All-cause AEs, n occurrences (% of cohort) (healthy participants; MAD 100 mg QD): 8 (71)
Constipation, n occurrences (% of cohort) (healthy participants; MAD 100 mg QD): 0
Diarrhea, n occurrences (% of cohort) (healthy participants; MAD 100 mg QD): 0
Drug-related AEs Grade 2, n occurrences (% of cohort) (healthy participants; MAD 100 mg QD): 0
Drug-related AEs Grade 3/4, n occurrences (% of cohort) (healthy participants; MAD 100 mg QD): 0
Drug-related AEs, n occurrences (% of cohort) (healthy participants; MAD 100 mg QD): 1 (14)
Headache, n occurrences (% of cohort) (healthy participants; MAD 100 mg QD): 0
MDSD, n occurrences (% of cohort) (healthy participants; MAD 100 mg QD): 1 (14)
Abdominal pain, n occurrences (% of cohort) (healthy participants; MAD 500 mg QW): 1 (14)
All-cause AEs Grade 2, n occurrences (% of cohort) (healthy participants; MAD 500 mg QW): 0
All-cause AEs Grade 3/4, n occurrences (% of cohort) (healthy participants; MAD 500 mg QW): 0
All-cause AEs, n occurrences (% of cohort) (healthy participants; MAD 500 mg QW): 7 (57)
